This is an account of results in ChEMBL document CHEMBL1136724 (J Med Chem, 2003).

The subject of one data set is DLD-1. In words: Inhibitory activity against synthesis of inducible nitric oxide synthase by DLD-1 cells. The conditions noted are these: Homo sapiens. The data set is classed as functional, cell-based. The method, boiled down:
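Intact human DLD-1 cells preincubated with a cytokine cocktail to induce NO production; inhibition of NO production measured; IC50 is the mean of at least two separate measurements.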

Data set [1] concerns the target Nitric oxide synthase, inducible (Homo sapiens, UniProt P35228). Briefly: Inhibitory activity of compound against human inducible nitric oxide synthase.
Data set [2] addresses T1, Nitric oxide synthase 1 (Homo sapiens, UniProt P29475). Briefly: Inhibitory activity against human neuronal nitric oxide synthase.
A further data set addresses T2, Nitric oxide synthase 3 (Homo sapiens, UniProt P29474).
T2 sequence (P29474 whole entry): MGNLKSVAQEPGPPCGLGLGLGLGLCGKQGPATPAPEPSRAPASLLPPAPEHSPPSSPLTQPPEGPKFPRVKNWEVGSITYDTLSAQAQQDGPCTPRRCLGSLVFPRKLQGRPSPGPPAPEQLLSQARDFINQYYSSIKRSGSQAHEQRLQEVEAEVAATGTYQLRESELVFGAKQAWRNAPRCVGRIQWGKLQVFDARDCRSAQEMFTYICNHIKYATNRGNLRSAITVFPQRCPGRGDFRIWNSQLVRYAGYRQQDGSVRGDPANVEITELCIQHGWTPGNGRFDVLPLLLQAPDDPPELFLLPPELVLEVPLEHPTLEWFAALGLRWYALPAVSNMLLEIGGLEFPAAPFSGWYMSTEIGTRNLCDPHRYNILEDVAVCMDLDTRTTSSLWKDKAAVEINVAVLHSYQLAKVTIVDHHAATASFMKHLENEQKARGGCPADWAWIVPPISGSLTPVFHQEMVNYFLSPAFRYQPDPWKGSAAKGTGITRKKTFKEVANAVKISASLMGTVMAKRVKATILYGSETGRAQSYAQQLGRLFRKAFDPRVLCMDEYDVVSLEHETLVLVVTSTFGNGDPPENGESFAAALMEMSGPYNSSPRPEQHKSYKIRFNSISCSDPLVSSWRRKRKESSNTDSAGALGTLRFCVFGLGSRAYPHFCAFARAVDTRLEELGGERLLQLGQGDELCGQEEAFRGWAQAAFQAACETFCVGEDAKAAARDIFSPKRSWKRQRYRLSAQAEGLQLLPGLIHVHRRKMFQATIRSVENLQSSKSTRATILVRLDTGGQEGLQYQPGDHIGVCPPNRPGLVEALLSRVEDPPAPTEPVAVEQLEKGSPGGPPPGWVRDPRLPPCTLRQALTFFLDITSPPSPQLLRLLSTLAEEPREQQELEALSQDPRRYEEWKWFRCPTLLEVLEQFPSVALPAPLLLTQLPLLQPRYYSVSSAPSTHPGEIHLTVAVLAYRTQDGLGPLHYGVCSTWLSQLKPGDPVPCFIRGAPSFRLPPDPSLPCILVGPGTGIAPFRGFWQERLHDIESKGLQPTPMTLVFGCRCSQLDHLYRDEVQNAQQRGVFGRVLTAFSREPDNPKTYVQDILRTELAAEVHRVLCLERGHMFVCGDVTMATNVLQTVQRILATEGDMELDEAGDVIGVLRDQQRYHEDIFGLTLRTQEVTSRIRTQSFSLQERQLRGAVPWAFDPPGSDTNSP
Briefly: Inhibitory activity against human endothelial nitric oxide synthase.

Data set [3] deals with Rattus norvegicus. In words: Inhibition of LPS induced nitrite production in rat following 4 hr of oral administration. The data set is classed as functional. The note with it: read-out: ID50 (the source's name).
Data set [4] in a line: Pharmacokinetic parameter pKa for amidine group of compound was evaluated. The data set is classed as physicochemical.
Data set [5] addresses T3, Nitric oxide synthase 3 (Homo sapiens) (UniProt P29474).
T3 sequence (whole entry): T2 sequence (P29474 whole entry)
In words: Inhibitory activity of 100 uM compound against human endothelial nitric oxide synthase; Range is […]%-[…]%.

In data set [6] the target is T3, Nitric oxide synthase 3 (Homo sapiens). Briefly: Inhibitory activity of 100 uM compound against human endothelial nitric oxide synthase.
The target is the same in data set [7]. Briefly: Inhibitory activity of 100 uM compound against human endothelial nitric oxide synthase; range is […]%-[…]%. The conditions noted are these: at 100 µM.
Data set [8] has as its target T1, Nitric oxide synthase 1. In words: Inhibitory activity of 100 uM compound against human neuronal nitric oxide synthase; range is […]%-[…]%. The conditions noted are these: at 100 µM.
For data set [9], the species on record is Rattus norvegicus. Briefly: animal or person.
In data set [10] the target is T1, Nitric oxide synthase 1. Briefly: Inhibitory activity of 100 uM compound against human neuronal nitric oxide synthase; Range is […]%-[…]%.

T1 sequence (P29475 whole entry): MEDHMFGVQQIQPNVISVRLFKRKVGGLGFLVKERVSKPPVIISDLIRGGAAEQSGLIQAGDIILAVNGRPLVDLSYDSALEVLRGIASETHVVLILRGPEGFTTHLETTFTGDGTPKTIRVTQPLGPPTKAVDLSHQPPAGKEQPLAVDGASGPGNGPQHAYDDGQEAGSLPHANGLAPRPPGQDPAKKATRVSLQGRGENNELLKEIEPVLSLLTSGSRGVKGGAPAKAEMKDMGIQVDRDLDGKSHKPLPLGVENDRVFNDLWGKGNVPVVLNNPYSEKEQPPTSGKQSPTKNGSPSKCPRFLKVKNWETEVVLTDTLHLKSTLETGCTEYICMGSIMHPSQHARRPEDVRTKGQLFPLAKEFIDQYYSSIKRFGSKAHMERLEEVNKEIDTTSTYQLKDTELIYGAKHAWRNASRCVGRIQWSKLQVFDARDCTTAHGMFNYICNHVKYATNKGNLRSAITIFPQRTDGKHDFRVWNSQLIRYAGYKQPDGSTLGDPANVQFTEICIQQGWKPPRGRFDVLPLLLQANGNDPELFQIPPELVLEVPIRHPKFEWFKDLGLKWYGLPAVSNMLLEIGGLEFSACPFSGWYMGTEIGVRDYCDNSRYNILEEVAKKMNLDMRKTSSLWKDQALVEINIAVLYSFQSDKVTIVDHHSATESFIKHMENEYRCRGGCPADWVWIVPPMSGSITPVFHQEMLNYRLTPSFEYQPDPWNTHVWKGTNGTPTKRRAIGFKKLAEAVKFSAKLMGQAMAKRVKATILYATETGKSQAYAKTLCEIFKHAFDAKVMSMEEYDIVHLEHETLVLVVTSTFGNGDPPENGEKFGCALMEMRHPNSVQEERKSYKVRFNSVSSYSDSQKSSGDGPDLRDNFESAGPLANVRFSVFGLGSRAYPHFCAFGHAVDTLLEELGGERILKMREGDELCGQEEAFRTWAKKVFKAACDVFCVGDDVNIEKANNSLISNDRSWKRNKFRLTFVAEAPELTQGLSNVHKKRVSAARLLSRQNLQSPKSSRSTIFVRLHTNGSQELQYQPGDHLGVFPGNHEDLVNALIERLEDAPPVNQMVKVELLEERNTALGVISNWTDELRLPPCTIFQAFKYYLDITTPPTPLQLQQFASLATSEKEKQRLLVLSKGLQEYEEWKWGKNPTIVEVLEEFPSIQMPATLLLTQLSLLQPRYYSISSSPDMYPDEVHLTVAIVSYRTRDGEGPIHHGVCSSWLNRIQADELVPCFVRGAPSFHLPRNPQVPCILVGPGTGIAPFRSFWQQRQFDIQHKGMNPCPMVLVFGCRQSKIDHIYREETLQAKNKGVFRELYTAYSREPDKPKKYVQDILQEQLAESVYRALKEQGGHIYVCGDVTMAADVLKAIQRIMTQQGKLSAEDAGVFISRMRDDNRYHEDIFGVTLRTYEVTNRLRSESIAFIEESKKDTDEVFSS
Nitric oxide synthase, inducible, sequence (P35228 whole entry): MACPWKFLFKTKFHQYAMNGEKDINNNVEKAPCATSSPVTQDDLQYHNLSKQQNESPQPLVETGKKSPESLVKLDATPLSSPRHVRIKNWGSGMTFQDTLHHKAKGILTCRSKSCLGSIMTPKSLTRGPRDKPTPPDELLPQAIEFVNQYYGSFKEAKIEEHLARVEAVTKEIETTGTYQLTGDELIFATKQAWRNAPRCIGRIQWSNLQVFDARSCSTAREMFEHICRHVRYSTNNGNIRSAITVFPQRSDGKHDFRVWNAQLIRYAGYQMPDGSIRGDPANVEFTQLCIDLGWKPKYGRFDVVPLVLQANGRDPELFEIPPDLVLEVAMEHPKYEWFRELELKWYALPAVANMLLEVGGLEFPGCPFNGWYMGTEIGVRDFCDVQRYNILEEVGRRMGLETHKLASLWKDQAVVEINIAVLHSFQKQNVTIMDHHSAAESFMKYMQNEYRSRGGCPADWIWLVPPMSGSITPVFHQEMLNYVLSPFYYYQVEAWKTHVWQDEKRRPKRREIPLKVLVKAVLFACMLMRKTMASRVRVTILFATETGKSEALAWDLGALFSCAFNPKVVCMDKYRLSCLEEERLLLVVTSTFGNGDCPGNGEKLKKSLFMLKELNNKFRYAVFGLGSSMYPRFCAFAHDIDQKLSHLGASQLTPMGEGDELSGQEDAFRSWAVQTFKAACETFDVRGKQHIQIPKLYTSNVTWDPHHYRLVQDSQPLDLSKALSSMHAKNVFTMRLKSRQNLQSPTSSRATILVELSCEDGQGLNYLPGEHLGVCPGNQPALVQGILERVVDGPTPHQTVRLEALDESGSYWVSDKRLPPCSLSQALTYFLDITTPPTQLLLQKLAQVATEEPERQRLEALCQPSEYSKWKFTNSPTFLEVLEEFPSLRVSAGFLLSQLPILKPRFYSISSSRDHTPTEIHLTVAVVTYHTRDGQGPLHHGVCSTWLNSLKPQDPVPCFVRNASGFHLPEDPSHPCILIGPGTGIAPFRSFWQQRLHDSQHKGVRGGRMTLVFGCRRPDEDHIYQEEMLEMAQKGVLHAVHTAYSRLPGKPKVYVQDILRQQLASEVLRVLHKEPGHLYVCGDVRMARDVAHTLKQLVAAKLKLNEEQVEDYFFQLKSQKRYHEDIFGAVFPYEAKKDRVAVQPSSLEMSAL

On to `NC1=NC(C2CCC2)Nc2cccc(F)c21` (configuration not stated), for which the IC50 with DLD-1 worked out at 1.2 µM; in [1], 0.02 µM; against Nitric oxide synthase 1 [2] it was 1 µM; on Nitric oxide synthase 3 it was 4.6 µM. The ED50 in the data set with Rattus norvegicus [3] is above 30 µmol/kg.
As to `N#Cc1ccc(C(=O)N2CCC3(CC2)N=C(N)c2c(F)cccc2N3)cc1`, the IC50 in the data set with DLD-1 came to 4.5 µM; in data set [1], 0.027 µM; against Nitric oxide synthase 1 [2], 12 µM. The pKa in [4] was found to be 9.1. The molecule also had an inhibition in [5] of 50%. The ED50 in the data set with Rattus norvegicus [3] turned out to be 14 µmol/kg.
Turning to `CCOC(=O)N1CCC2(CC1)N=C(N)c1c(F)cccc1N2`, the IC50 with DLD-1 amounted to 9.6 µM; in data set [1] it was 0.035 µM; at Nitric oxide synthase 1 [2], 40 µM; against Nitric oxide synthase 3, 100 µM.
`NC1=NC(c2ccccc2)Nc2ccccc21` (configuration not stated): in data set [1], the IC50 worked out at 2.5 µM.
For the molecule `NC1=NC2(CCN(C(=O)c3ccsc3)CC2)Nc2cccc(F)c21`, the IC50 in the data set on DLD-1 came to 12 µM; in data set [1], 0.067 µM; at Nitric oxide synthase 1 [2], 70 µM. The molecule further showed an inhibition in data set [6] below 25%.
`NC1=NC2(CCNCC2)Nc2ccccc21` displayed an IC50 in [1] of around 50 µM.
The molecule `NC1=NC(c2cccs2)Nc2ccccc21` (configuration not stated) showed an IC50 in [1] of 0.4 µM.
In the case of `NC1=NC(c2ccco2)Nc2c(F)ccc(F)c21` (configuration not stated), the IC50 in the data set with DLD-1 is 0.2 µM; in data set [1] it was 0.002 µM; on Nitric oxide synthase 1 [2], 0.06 µM; at Nitric oxide synthase 3, 0.18 µM. The ED50 with Rattus norvegicus [3] came out at 16 µmol/kg.
`NC1=NC(C2CCC2)Nc2ccccc21` (configuration not stated) showed an IC50 in [1] of 1.1 µM.
For `CC1N=C(N)c2ccccc2N1` (configuration not stated), the IC50 in [1] was found to be 9.8 µM. This IC50 is about 8.9-fold higher than that of the molecule before.
In data set [1], `CCC1(C)N=C(N)c2ccccc2N1` (configuration not stated) returned an IC50 of 32 µM. This IC50 is about 3.3-fold higher than that of the molecule before.
`CCC1N=C(N)c2ccccc2N1` (configuration not stated) had an IC50 in [1] of 0.9 µM. This IC50 lies about 36-fold lower than the previous one.
Still for that read-out and setting: to `CC1(C)N=C(N)c2ccccc2N1` belongs 52 µM.
As for `CCOC(=O)N1CCC2(CC1)N=C(N)c1c(Cl)cccc1N2`, the half-maximal inhibitory concentration (IC50) was 9.2 µM in the data set with DLD-1 and 0.047 µM in data set [1]. Moreover, the inhibition (in data set [7]; against Nitric oxide synthase 1 [8]) was 50% throughout.
As to `COC(=O)[C@@H](N)CCCNC(=N)N[N+](=O)[O-]` [L-NAME], the figures for the IC50 in the data set on DLD-1 and on Nitric oxide synthase 1 [2] were above 300 µM and 0.15 µM, respectively. Further, the ED50 in the data set with Rattus norvegicus [3] was above 300 µmol/kg.
With `CCOC(=O)N1CCC2(CC1)N=C(N)c1sccc1N2`, the IC50 in the data set with DLD-1 was above 500 µM; in [1], 0.3 µM; at Nitric oxide synthase 1 [2], 50 µM; at Nitric oxide synthase 3, 100 µM.
Take `N=C(N)NN` [PIMAGEDINE]: the IC50 in the data set with DLD-1 is above 1000 µM; in data set [1] it was 3.9 µM; on Nitric oxide synthase 1 [2], 5.9 µM; against Nitric oxide synthase 3, 100 µM.
`NC1=NC(C2CC2)Nc2ccccc21` (configuration not stated): in data set [1], 1.1 µM corresponded to half-maximal inhibition (IC50).
With `CC(=N)NCCCC[C@H](N)C(=O)O` [L-NIL], the IC50 in the data set with DLD-1 amounted to 2.8 µM; in [1] it was 0.1 µM; on Nitric oxide synthase 1 [2] it was 1.5 µM; on Nitric oxide synthase 3 it was 2.6 µM. Moreover, in the data set on Rattus norvegicus [3], the ED50 came to 9 µmol/kg.
In data set [1], `NC1=NCNc2ccccc21` showed an IC50 of 40 µM.
Take `NC1=NC(c2ccc(F)cc2)Nc2cccc(F)c21` (configuration not stated): the results for the IC50 (with DLD-1; in data set [1]; on Nitric oxide synthase 1 [2]) were 4 µM, 0.05 µM and 3.5 µM, respectively. The same molecule registered an inhibition in [6] below 25%. In addition, the ED50 with Rattus norvegicus [3] was above 30 µmol/kg.
Consider `N#Cc1ccc(C(=O)N2CCC3(CC2)N=C(N)c2c(F)ccc(F)c2N3)cc1`, for which the IC50 with DLD-1 came out at 1.6 µM; in [1], 0.048 µM; against Nitric oxide synthase 1 [2], 3.3 µM. Further, the pKa in data set [4] is 8.4. For the same molecule, the inhibition in data set [5] amounted to 50%. In the data set with Rattus norvegicus [3], the ED50 was determined as 3 µmol/kg.
For the molecule `NC1=NC(C2CCCC2)Nc2ccccc21` (configuration not stated), in data set [1], the IC50 stood at 4.5 µM.
`CNC(=N)NCCC[C@H](N)C(=O)O` [TILARGININE] displayed an IC50 with DLD-1 of 21 µM. In addition, the ED50 in the data set on Rattus norvegicus [3] came to 700 µmol/kg.
Consider `N#Cc1ccc(C(=O)N2CCC3(CC2)N=C(N)c2c(F)ccc(F)c2N3)cn1`, for which the IC50 in the data set with DLD-1 was 0.9 µM. This molecule also yielded an inhibition in data set [5] of 50%. Besides, the ED50 in the data set with Rattus norvegicus [3] is 3 µmol/kg; in the data set listed under Rattus norvegicus [9] it was around 10 µmol/kg.
Molecule `NC1=NC(c2ccco2)Nc2ccccc21` (configuration not stated) had an IC50 in data set [1] of 0.2 µM.
Turning to `CSCCOC(=O)N1CCC2(CC1)N=C(N)c1c(F)cccc1N2`, the IC50 came out at 11 µM in the data set on DLD-1 and 0.039 µM in data set [1]. The inhibition (against Nitric oxide synthase 1 [10]; in [5]) was 50% in each case.

Usually IC50 stands for the concentration that gives 50% inhibition. Low readings indicate greater potency in that assay, high ones weaker potency in that assay. What is called pKa is the negative logarithm of the acid dissociation constant. Low readings indicate a group that gives up its proton readily, high ones a group that holds its proton tightly. As a reminder, the inhibition is the drop in the measured response relative to a control, in per cent. Higher therefore signals strong suppression.
